Results pooled from the literature.
Compare with care: the assays were run in different laboratories.
Target: Casein kinase I isoform delta (CSNK1D, Homo sapiens, UniProt P48730)

| Structure (SMILES) | effect on | technique | concentration | remaining binding [%] |
| --- | --- | --- | --- | --- |
| c1cnn2ncc(-c3ccnc(N4CCC45COC5)n3)c2c1 | binding | – | 1 µM | 41 |
| c1cncc(-c2cccc(Nc3nccc(NC4CCCCC4)n3)c2)c1 | binding | competition with immobilised ligand | 10 µM | 55 |
| Cc1cnn2ncc(-c3ccnc(N(C)C)n3)c2c1 | binding | – | 1 µM | 69 |
| CCN1CCN(Cc2ccc(C(=O)Nc3ccc(C)c(Oc4ccc5c(c4)CC(=O)N5)c3)cc2C(F)(F)F)CC1 | binding | competition with immobilised ligand | 1 µM | 88 |
| CNC(=O)[C@@H]1CC[C@@H](n2c(-c3ccc4cnccc4c3)nc3ccc(C(=O)NCc4cccc(C(N)=O)c4)cc32)C1 | binding | competition with immobilised ligand | 1 µM | 100 |
| O=C(c1ccc(Nc2ncc(Cl)c(-c3cc4ccccc4s3)n2)cc1)N1CCC(N2CCCC2)CC1 | binding | competition with immobilised ligand | 1 µM | 100 |
| CN(C)c1ncc(F)c(-c2cnn3ncccc23)n1 | binding | – | 1 µM | 100 |
| O=C(Nc1c[nH]nc1C(=O)NC1CCNCC1)c1cc(F)cc(F)c1 | binding | competition with immobilised ligand | 1 µM | 95 |
| C[C@@H]1CCN(c2nccc(-c3cnn4ncccc34)n2)C1 | binding | – | 1 µM | 64 |
| O=C(c1ccc(Nc2nccc(-c3cc4ccccc4s3)n2)cc1)N1CCC(N2CCCC2)CC1 | binding | competition with immobilised ligand | 1 µM | 100 |
| CN(C(=O)c1ccccc1)c1cc(N(C)c2ccc3c(c2)CCc2ccc(C(=O)NCCN4CCOCC4)cc2C3=O)ccc1F | cell-free assay | competition with immobilised ligand | 1 µM | 100 |
| CN(C)c1nccc(-c2cnc3ncccn23)n1 | binding | – | 1 µM | 57 |
| CN(C)c1ncnc(-c2ccc3nc(Nc4cc(CN5CCN(C(=O)CC(F)(F)F)CC5)ccn4)[nH]c3c2)c1Cl | cell-free assay | competition with immobilised ligand | 1 µM | 83 |
| COc1ncc2cc3ccccc3nc2c1C#N | cell-free assay | competition with immobilised ligand | 5 µM | 93 |
| O=C(Nc1cccnn1)N1CCC(=Cc2cccc(Oc3ccc(C(F)(F)F)cn3)c2)CC1 | cell-free assay | competition with immobilised ligand | 1 µM | 100 |
| CC1CCCN1c1nccc(-c2cnn3ncccc23)n1 (stereo not drawn) | binding | – | 1 µM | 100 |
| N#Cc1ccc(Nc2ccc3[nH]c(=O)[nH]c3c2)c(Cl)c1 | cell-free assay | competition with immobilised ligand | 1 µM | 100 |
| COc1cnc(Nc2cccc(S(N)(=O)=O)c2)nc1N1CCN(c2ccccc2)CC1 | binding | competition with immobilised ligand | 1 µM | 97 |
| CNC(=O)Nc1ccc2c(c1)[C@@]1(CC2)OC(=O)N(CC(=O)N(Cc2ccc(F)cc2)[C@@H](C)C(F)(F)F)C1=O | cell-free assay | competition with immobilised ligand | 1 µM | 100 |
| Cc1cnc(Nc2ccc(C(=O)N3CCC(N4CCCC4)CC3)cc2)nc1-c1cc2ccccc2s1 | binding | competition with immobilised ligand | 1 µM | 100 |
| Cc1cc(C)c(-n2ccn3nc(-c4cccnc4)cc23)cc1NC(=O)c1cc(C#N)cc(S(F)(F)(F)(F)F)c1 | cell-free assay | competition with immobilised ligand | 0.1 µM | 100 |
| COC(=O)Nc1nc2ccc(C(=O)c3ccccc3)cc2[nH]1 | cell-free assay | competition with immobilised ligand | 10 µM | 36 |
| CN(C)CC#Cc1ccc(OCCCc2sc(N3CCc4cccc(C(=O)Nc5nc6ccccc6s5)c4C3)nc2C(=O)O)c(F)c1 | cell-free assay | competition with immobilised ligand | 1 µM | 95 |
| Nc1ncc2c(n1)-c1c([nH]c3ccc(C#CC4CC4)cc13)CCCC2 | binding | competition with immobilised ligand | 1 µM | 91 |
